Measurements collected from several papers.
Compare with care: the assays were run in different laboratories.
DRD1: D(1A) dopamine receptor (DRD1, Homo sapiens, UniProt P21728)
BCHE: Cholinesterase (BCHE, Equus caballus, UniProt P81908)
Sterol carrier protein 2: Sterol carrier protein 2 (Aedes aegypti, UniProt Q86PR3)

Compound | target | read-out | mode | technique | notes | measurement | value
CN(C)C(=O)COC(=O)c1cc(-c2ccc([C@H]3C[C@H]4C[C@@H]3CN4)cc2)c2ccc(-c3ccc(C(F)(F)F)cc3)cc2c1 | DRD1 | cell-free assay | – | radioligand | – | Ki | 1.4 to 2.2 µM
CC=C1[C@H]2C=C(C)C[C@]1(N(C)C)c1ccc(=O)[nH]c1C2 | BCHE | enzyme activity | inhibitor | Ellman | – | IC50 | 224 µM
N[C@H]1C[C@@H](CO)[C@H](c2ccc(-c3cc(C(=O)O)cc4cc(-c5ccc(C(F)(F)F)cc5)ccc34)cc2)C1 | DRD1 | cell-free assay | – | radioligand | – | Ki | 1.4 to 2.2 µM
CNC[C@H](O)c1cccc(O)c1 | DRD1 | cAMP | agonist | TR-FRET | – | EC50 | 2.8 µM
O=S(=O)(O)c1ccc(-c2c3nc(c(-c4ccc(S(=O)(=O)O)cc4)c4ccc([nH]4)c(-c4ccc(S(=O)(=O)O)cc4)c4nc(c(-c5ccc(S(=O)(=O)O)cc5)c5ccc2[nH]5)C=C4)C=C3)cc1 | Galectin-7 (LGALS7, Homo sapiens, UniProt P47929) | binding | – | – | – | Kd | 9.5 µM
O=c1c(O)c(-c2ccc(O[C@@H]3O[C@H](CO)[C@@H](O)[C@H](O)[C@H]3O)c(O)c2)oc2cc(O)cc(O)c12 | BCHE | enzyme activity | inhibitor | – | – | Ki | 0.0281 µM
O=c1c(O)c(-c2ccc(O)c(O)c2)oc2cc(O)cc(O)c12 | Sterol carrier protein 2 | ligand displacement | – | – | – | EC50 | 18.4 µM
CC(CCc1ccc(O)cc1)NCCc1ccc(O)c(O)c1 (stereo not drawn) | DRD1 | cAMP | agonist | TR-FRET | – | EC50 | 13 µM
C[C@H]1c2c[nH]c3cccc(c23)S[C@H]1C(=O)O | trpS (Geobacillus stearothermophilus, UniProt P00953) | binding | – | ITC | – | Kd | 3.1 µM
CNc1nc(C#Cc2ccc(Cl)s2)nc2c1ncn2[C@@H]1O[C@H](C(=O)OC)[C@@H](O)[C@H]1O | Sodium-dependent serotonin transporter (SLC6A4, Homo sapiens, UniProt P31645) | ligand displacement | – | radioligand | cell membranes | Ki | > 10 µM
COc1cc(/C=C2\CCC/C(=C\c3cc(OC)c(OC)c(OC)c3)C2=O)cc(OC)c1OC | Sterol carrier protein 2 | ligand displacement | – | fluorescence | – | EC50 | 12.1 µM
CC=C1[C@H]2C=C(C)C[C@]1(N(C)C)c1ccc(OC)nc1C2 | BCHE | enzyme activity | inhibitor | Ellman | – | IC50 | 1350 µM
